In one assay the test system is Bacillus subtilis. Briefly: Antibacterial activity against Bacillus subtilis ATCC 6633 at 200 ug/mL. It is filed as functional, organism-based.
A further assay deals with Micrococcus luteus. The assay can be described thus: Antibacterial activity against Micrococcus luteus ATCC 10240 at 200 ug/mL. It is filed as functional, organism-based.
The next assay relates to Staphylococcus aureus. Briefly: Antibacterial activity against Staphylococcus aureus ATCC 6538 at 200 ug/mL. The class given is functional, organism-based.
The subject of another assay is Escherichia coli. Briefly: Antibacterial activity against Escherichia coli ATCC 11775 at 200 ug/mL. The class given is functional, organism-based.
A further assay has as its system Klebsiella pneumoniae. The assay can be described thus: Antibacterial activity against Klebsiella pneumoniae ATCC 10031 at 200 ug/mL. It is filed as functional, organism-based.
In a further assay the test system is Salmonella typhimurium. The assay can be described thus: Antibacterial activity against Salmonella Typhimurium ATCC 14028 at 200 ug/mL. It is filed as functional, organism-based. As to conditions: Salmonella enterica subsp. enterica serovar Typhimurium.
In a further assay the test system is Candida albicans. The assay can be described thus: Antifungal activity against Candida albicans ATCC 10231 at 200 ug/mL. The class given is functional, organism-based.
Assay [1] deals with Trichophyton mentagrophytes. The assay can be described thus: Antifungal activity against Trichophyton mentagrophytes IFO 40996 at 200 ug/mL. It is filed as functional, organism-based.
For a further assay, the system named is Trichophyton rubrum. The assay can be described thus: Antifungal activity against Trichophyton rubrum IFO 6204 at 200 ug/mL. It is filed as functional, organism-based.
For another assay, the system named is Proteus vulgaris. Briefly: […] activity against Proteus vulgaris ATCC 3851 at 200 ug/mL. The class given is functional, organism-based.
A short description of assay [2]: Inhibition of Staphylococcus aureus sortase B. Summed up:
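Recombinant sortase B enzyme; inhibition given as EC50 in µg/mL.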

Our source for the Activity and EC50 values is ChEMBL document CHEMBL1158747, “Cyclic peptides of the nocardamine class from a marine-derived bacterium of the genus Streptomyces” (J Nat Prod, 2005).

Structures are written as SMILES. In brackets after ≈: the same amount, converted by molar mass. Activity calls are given as the source filed them. The calls are words filed in the database; no cut-off is given here.

In the case of `O=C1CCC(=O)NCCCCCN(O)C(=O)CCC(=O)NCCCCCN(O)C(=O)CCC(=O)NCCCCCN1` [DEHYDROXYNOCARDAMINE], the result in the assay on Bacillus subtilis, in the assay with Micrococcus luteus, in the assay on Staphylococcus aureus, with Escherichia coli, with Klebsiella pneumoniae and with Salmonella typhimurium was inactive. For the same molecule, the result (in the assay on Candida albicans; in [1]; in the assay on Trichophyton rubrum; in the assay on Proteus vulgaris) was inactive. The EC50 (commonly the concentration at which the effect is half-maximal) in assay [2] worked out at 88.3 µg/mL (≈ 151 µM).
For the molecule `O=C1CCC(=O)N(O)CCCCCNC(=O)CCC(=O)N(O)CCCCNC(=O)CCC(=O)N(O)CCCCCN1` [DESMETHYLENYLNOCARDAMINE], the result with Bacillus subtilis, in the assay on Micrococcus luteus, in the assay with Staphylococcus aureus, with Escherichia coli, with Klebsiella pneumoniae and with Salmonella typhimurium was inactive. Also, the outcome (in the assay with Candida albicans; in assay [1]; in the assay with Trichophyton rubrum; in the assay with Proteus vulgaris) was inactive. The molecule further showed a half-maximal effective concentration (EC50) in [2] of 126.4 µg/mL (≈ 215 µM).
In the case of `O=C1CCC(=O)N(O)CCCCCNC(=O)CCC(=O)N(O)CCCCCNC(=O)CCC(=O)N(O)CCCCCN1` [NOCARDAMINE], the outcome with Bacillus subtilis, with Micrococcus luteus, in the assay with Staphylococcus aureus, with Escherichia coli, in the assay on Klebsiella pneumoniae and with Salmonella typhimurium was inactive. The result (in the assay on Candida albicans; in [1]; in the assay on Trichophyton rubrum; in the assay with Proteus vulgaris) was inactive. In assay [2], this molecule gave an EC50 of more than 200 µg/mL.
